UCH37 DUB inh – inhibitors of human UCH37 deubiquitinase, primary screen, biochemical, Ub-AMC cleavage, fluorescence; Ubiquitin carboxyl-terminal hydrolase isozyme L5 (Homo sapiens), Q9Y5K5; purified proteasome/UCH37; inhibition, % (no concentration beside the values); hit rate 0.33% among 330,000;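 active means mean inhibition over replicate wells above about 20%, limit read from the data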
Target sequence (Q9Y5K5 whole entry, looked up): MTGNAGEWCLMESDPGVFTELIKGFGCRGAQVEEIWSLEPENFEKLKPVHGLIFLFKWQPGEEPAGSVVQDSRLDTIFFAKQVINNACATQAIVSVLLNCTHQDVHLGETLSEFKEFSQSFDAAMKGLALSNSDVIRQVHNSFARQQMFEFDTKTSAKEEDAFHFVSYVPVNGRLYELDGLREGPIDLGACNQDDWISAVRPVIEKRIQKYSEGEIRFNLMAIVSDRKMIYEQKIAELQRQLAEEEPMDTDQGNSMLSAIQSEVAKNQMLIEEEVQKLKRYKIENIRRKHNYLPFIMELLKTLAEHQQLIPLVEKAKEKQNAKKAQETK
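Reagent: Ub-AMC substrate; assay system: Proteasome-associated human UCH37 deubiquitinase; controls: no-proteasome and no-compound wells; read-out: % inhibition of Ub-AMC cleavage fluorescence; timing: 30 min preincubation with enzyme, 25 min cleavage at room temperature; signal: AMC fluorescence from Ub-AMC cleavage, excitation 355 nm, emission 460 nm; buffer or medium: Tris-HCl pH 7.4 plus ovalbumin, ATP-MgCl2, DTT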
Casp6 inh – human caspase-6 inhibitors, primary screen, biochemical, VEID-R110 fluorescence, single point, set 2. purified caspase-6, Z-VEID-R110 cleavage fluorescence. P55212. AID 686996, 2013. hit rate 0.53% among 350,000. inhibition, % at 12.5 µM;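 active means mean inhibition across replicates at least about 35%, with every replicate also reaching that limit, limit read from the data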
TDP2 absorb – human TDP2 enzyme inhibitors, primary screen, biochemical, epi absorbance, recombinant enzyme; Tyrosyl-DNA phosphodiesterase 2 (Homo sapiens), O95551; T5PNP hydrolysis, p-nitrophenol absorbance 415 nm; inhibition, % at 12.8 µM; hit rate 0.34% among 370,000; AID 720702, 2013;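 active means inhibition above the mean of all tested compounds plus 3 SD, set per campaign, cut at about 25% in these data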
Target sequence (O95551 whole entry, looked up): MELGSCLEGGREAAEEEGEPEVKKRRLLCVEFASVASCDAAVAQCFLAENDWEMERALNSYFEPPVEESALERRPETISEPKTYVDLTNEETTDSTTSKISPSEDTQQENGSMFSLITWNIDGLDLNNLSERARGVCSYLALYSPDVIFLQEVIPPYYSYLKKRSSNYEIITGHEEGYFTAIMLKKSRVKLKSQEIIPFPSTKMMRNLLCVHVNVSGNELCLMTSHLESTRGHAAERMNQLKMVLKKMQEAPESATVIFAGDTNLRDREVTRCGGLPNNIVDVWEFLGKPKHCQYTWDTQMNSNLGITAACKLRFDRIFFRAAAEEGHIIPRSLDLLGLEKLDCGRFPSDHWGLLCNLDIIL
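Material: recombinant human TDP2; quantity: TDP2 enzyme at 120 nM final; medium: Tris-HCl pH 7.5 with MgCl2; compound: single concentration, 12.8 µM nominal, with 1% DMSO; incubation: 2 h enzyme incubation at 37 °C; signal: epi absorbance; measure: percent inhibition; benchmarks: high control without enzyme, low control DMSO plus TDP2; repeats: singlicate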
NSD2 HMT inh – NSD2 histone methyltransferase inhibitors, primary screen, biochemical, AlphaScreen, single concentration, set 2; Histone-lysine N-methyltransferase NSD2 (Homo sapiens), O96028; NSD2 peptide methylation, 120 min; inhibition, % at 12.5 µM; hit rate 0.54% among 310,000; in the data active means inhibition above about 50%
LEDGF integ inh – blockers of LEDGF/p75-dependent integrase strand transfer – biochemical, TR-FRET, high throughput, primary screen; inhibition, % at 3.7 µM; hit rate 0.64% among 370,000; TR-FRET IN-LEDGF/p75 DNA integration, Eu/Cy5; AID 743269, 2014; HIV-1 integrase (with human LEDGF/p75);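 active means inhibition above the screen-wide mean plus 3 SD, cut at about 13% in these data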;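 further: signal is the Cy5 over europium emission ratio at 671 and 618 nm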
CASP1 counter – human caspase-1 inhibitors, dose response, selectivity assay for caspase-6 inhibitor project, biochemical, Z-YVAD-R110 fluorescence, cherry-pick, set 2; shares compounds with Casp6 inh; purified caspase-1, Z-YVAD-R110 cleavage fluorescence; activity change, negative = inhibition, % at 35 µM; 100 tested, under 10 active;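 active means compounds lowering fluorescence whose fitted half-maximal concentration is no more than twice their top tested dose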
TDP2 confirm – human TDP2 enzyme inhibitors, retest, confirmation, biochemical, epi absorbance, recombinant enzyme. shares compounds with TDP2 absorb. absorbance read-out. inhibition, % at 12.8 µM. hit rate 22% among 1,100. AID 743263, 2014; in the data active means inhibition above about 25%
IN multimer act – HIV-1 IN multimer formation enhancers, counter-screen for LEDGF/p75 integration inhibitor project, biochemical, TR-FRET; shares compounds with LEDGF integ inh; TR-FRET HIV-1 integrase multimerization; activation, % at 7.7 µM; hit rate 17% among 2,000; in the data active means activation above about 8.9%
TR-FRET interf – TR-FRET optical interference artefacts, confirmation, artefact control for LEDGF/p75-dependent integration inhibitor project, biochemical, HIV-1 IN multimerization; shares compounds with LEDGF integ inh; inhibition, % at 7.7 µM; 2,000 tested, under 10 active; TR-FRET optical interference counterscreen; AID 1053135, 2014;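 active means inhibition above the mean over all tested compounds plus 3 SD, which no compound reached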
LEDGF integ conf – inhibitors of HIV-1 IN-LEDGF/p75 DNA integration, confirmation, biochemical, TR-FRET | shares compounds with LEDGF integ inh | inhibition, % at 3.7 µM | hit rate 36% among 2,000 | AID 1053136, 2014 | TR-FRET LEDGF/p75-dependent HIV-1 integration; in the data active means inhibition above about 14%
Of the large screens only hits and unclear results are named; the others gave an inactive call (follow-up assays come after a bar, where shown). Compounds with a hit are over-represented: about 1.3% of the library has one in this group of screens.

O=C1NC(=O)C(=Cc2ccccc2Oc2ccc(F)cc2)C(=O)N1	none
CCC(C)NC(=O)c1c(N)n(CC2CCCO2)c2nc3ccccc3nc12 (stereo unspecified)	TDP2 absorb 62, LEDGF integ inh 19 (no result: Casp6 inh) | TDP2 confirm inactive | IN multimer act inactive | TR-FRET interf inactive | LEDGF integ conf inactive
COC[C@]12CN(C)C3C4[C@H](OC)C1C3([C@@H](OC)C[C@H]2O)[C@@H]1C[C@@]2(O)[C@H](OC(=O)c3ccccc3)[C@@H]1[C@]4(OC(C)=O)[C@@H](O)[C@@H]2OC	none (no result: Casp6 inh, TDP2 absorb, NSD2 HMT inh, LEDGF integ inh)
CN1C(=O)C(=Cc2ccccc2Oc2ccc(Cl)c(F)c2)C(=O)N(C)C1=O	TDP2 absorb 25 (no result: Casp6 inh) | TDP2 confirm inactive
CC(C)(C)OC(=O)c1c(N)n(Cc2ccco2)c2nc3ccccc3nc12	TDP2 absorb 67, LEDGF integ inh 35 (no result: Casp6 inh) | TDP2 confirm inactive | IN multimer act inactive | TR-FRET interf inactive | LEDGF integ conf inactive
CCCCn1c(NC(=O)c2ccc(Br)o2)c(C(=O)OCC)c2nc3ccccc3nc21	TDP2 absorb 65, LEDGF integ inh 17 (no result: UCH37 DUB inh, NSD2 HMT inh) | TDP2 confirm 73 | IN multimer act inactive | TR-FRET interf inactive | LEDGF integ conf 69
COCCCn1c(N)c(C(=O)Nc2sc3c(c2C(=O)OC)CCCC3)c2nc3ccccc3nc21	TDP2 absorb 35 (no result: Casp6 inh) | TDP2 confirm inactive
COCCNC(=O)c1c(N)n(Cc2ccco2)c2nc3ccccc3nc12	none (no result: Casp6 inh)
COc1ccccc1CN1CCN(C(=O)COc2cccc(C)c2)CC1	none (no result: Casp6 inh)
CCOC(=O)C(CCCN(CC)CC)=NO	none (no result: Casp6 inh, TDP2 absorb, NSD2 HMT inh, LEDGF integ inh)
NC(=S)NN=Cc1coc2ccccc2c1=O	none (no result: Casp6 inh, TDP2 absorb, NSD2 HMT inh, LEDGF integ inh)
CCn1cc(C=c2sc3n(c2=O)C2c4ccccc4OC(C)(N=3)C2C(=O)OC)c(C)n1 (stereo unspecified)	none (no result: Casp6 inh, TDP2 absorb, NSD2 HMT inh, LEDGF integ inh)
COc1ccccc1CN1CCN(C(=O)COc2ccc3ccccc3c2)CC1	TDP2 absorb 25 (no result: UCH37 DUB inh) | TDP2 confirm inactive
CN1C(=O)NC(=O)/C(=C/c2ccc([N+](=O)[O-])s2)C1=O	TDP2 absorb 25 (no result: UCH37 DUB inh) | TDP2 confirm inactive
CCCCn1c(N)c(C(=O)NCCN2CCOCC2)c2nc3ccccc3nc21	none (no result: Casp6 inh)
O=[N+]([O-])c1ccccc1CNCCc1c[nH]c2ccccc12	TDP2 absorb 25 | TDP2 confirm inactive
C[n+]1c(-c2ccccc2)c2cc(N)ccc2c2ccc(N)cc21	TDP2 absorb 58, LEDGF integ inh 41 (no result: Casp6 inh, NSD2 HMT inh) | TDP2 confirm inactive | IN multimer act inactive | TR-FRET interf inactive | LEDGF integ conf 64
O=C1NC(=O)N(c2ccccc2)C(=O)/C1=C\c1ccc([N+](=O)[O-])s1	none
NC(=NN=Cc1ccc(O)cc1)N[N+](=O)[O-]	none (no result: Casp6 inh, TDP2 absorb, NSD2 HMT inh, LEDGF integ inh)
COc1cc2c(cc1O)[C@@H]1Cc3ccc(OC)c(O)c3CN1CC2	TDP2 absorb 54, LEDGF integ inh 38 (no result: NSD2 HMT inh) | TDP2 confirm 38 | IN multimer act inactive | TR-FRET interf inactive | LEDGF integ conf 44
Cc1cc(N(CCCl)CCCl)ccc1C=NN=C(N)c1cnccn1	none (no result: Casp6 inh, TDP2 absorb, NSD2 HMT inh, LEDGF integ inh)
CC(C)CCNC(=O)c1c(N)n(CC2CCCO2)c2nc3ccccc3nc12 (stereo unspecified)	none (no result: Casp6 inh)
Nc1c(C(=O)OCc2ccccc2)c2nc3ccccc3nc2n1Cc1cccs1	TDP2 absorb 25 (no result: Casp6 inh) | TDP2 confirm inactive
COc1ccc(OC)c(N2C(=O)NC(=O)/C(=C\c3ccc([N+](=O)[O-])s3)C2=O)c1	TDP2 absorb 28 | TDP2 confirm inactive
COCCCn1c(N)c(C(=O)NCc2ccco2)c2nc3ccccc3nc21	Casp6 inh 98, TDP2 absorb 92, LEDGF integ inh 33 (no result: UCH37 DUB inh) | TDP2 confirm inactive | IN multimer act inactive | TR-FRET interf inactive | LEDGF integ conf 52
O=CC(Br)P(=O)(N1CCOCC1)N1CCOCC1 (stereo unspecified)	none
CC1CCCC(C)N1N=Cc1c[nH]c2ccc(Br)cc12 (stereo unspecified)	none (no result: Casp6 inh, TDP2 absorb, NSD2 HMT inh, LEDGF integ inh)
CCCCCC(=NO)c1c[nH]c2ccccc12	none (no result: Casp6 inh, TDP2 absorb, NSD2 HMT inh, LEDGF integ inh)
O=C1OCCN1N=Cc1ccc([N+](=O)[O-])o1	none (no result: Casp6 inh, TDP2 absorb, NSD2 HMT inh, LEDGF integ inh)
C[C@H]1CCCC=C[C@@H]2C[C@H](O)C[C@H]2[C@H](O)C=CC(=O)O1	none (no result: Casp6 inh, TDP2 absorb, NSD2 HMT inh, LEDGF integ inh)
O=P(C(Cl)Cl)(N1CCOCC1)N1CCOCC1	TDP2 absorb 30 | TDP2 confirm inactive
N/C(=N\N=C/c1ccc(-c2ccc(O)c(C(=O)O)c2)o1)N[N+](=O)[O-]	TDP2 absorb 28, NSD2 HMT inh 121, LEDGF integ inh 30 (no result: UCH37 DUB inh, Casp6 inh) | TDP2 confirm inactive | IN multimer act 35 | TR-FRET interf inactive | LEDGF integ conf 25
Cc1cc(OCC(=O)NCc2ccncc2)c2c3c(c(=O)oc2c1)CCC3	TDP2 absorb 26 | TDP2 confirm inactive
CC(Cc1ccc(O)cc1)NCC(O)c1ccc(O)c(O)c1 (stereo unspecified)	Casp6 inh 73, NSD2 HMT inh 126, LEDGF integ inh 35 (no result: UCH37 DUB inh) | CASP1 counter inactive | IN multimer act 10 | TR-FRET interf inactive | LEDGF integ conf 63
CC(CC(c1ccccc1)c1c(O)c2ccccc2oc1=O)=NNc1ccc([N+](=O)[O-])cc1[N+](=O)[O-] (stereo unspecified)	none (no result: Casp6 inh, TDP2 absorb, NSD2 HMT inh, LEDGF integ inh)

Source: PubChem
